The source made the active and inactive calls.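 The calls were made as follows: active = compounds reducing DiI-HDL uptake fluorescence after washout, with fitted AC50 at most twice the top tested dose; inconclusive = flat partial inhibition of 30 to 70% or a poor fit; inactive = the rest.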
molecular target: Scavenger receptor class B member 1 (Mus musculus) (UniProt Q61009); assay: reversibility of SR-BI HDL uptake inhibition, late-stage follow-up, mechanism study for SR-BI HDL uptake inhibitor project, ldlA[mSR-BI] CHO cells, fluorescence (AID 602154); conditions: DiI-HDL uptake after washout
Sequence (Q61009 whole entry, looked up): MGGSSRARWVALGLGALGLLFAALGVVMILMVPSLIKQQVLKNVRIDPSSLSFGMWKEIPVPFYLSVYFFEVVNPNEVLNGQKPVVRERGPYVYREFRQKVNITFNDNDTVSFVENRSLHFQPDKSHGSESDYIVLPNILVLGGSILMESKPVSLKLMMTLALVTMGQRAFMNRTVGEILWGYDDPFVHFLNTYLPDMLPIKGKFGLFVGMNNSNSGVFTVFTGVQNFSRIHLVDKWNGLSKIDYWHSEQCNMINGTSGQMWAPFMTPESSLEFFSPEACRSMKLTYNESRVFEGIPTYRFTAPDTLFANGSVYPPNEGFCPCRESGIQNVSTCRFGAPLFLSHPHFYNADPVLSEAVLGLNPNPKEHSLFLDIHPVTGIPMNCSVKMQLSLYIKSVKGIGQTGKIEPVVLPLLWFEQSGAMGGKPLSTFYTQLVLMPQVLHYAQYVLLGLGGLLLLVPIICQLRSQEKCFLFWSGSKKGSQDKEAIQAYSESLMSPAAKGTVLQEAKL
Outline: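 medium = BSA (fatty acid-free) and HEPES uptake buffer | material = SR-BI-overexpressing LDL-receptor-null CHO cells | incubation = 2 h compound, 4 h washout, 3 h DiI-HDL | detection = DiI fluorescence, 550/595 nm, bottom read | reagent = 10 µg/mL DiI-HDL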

| AC50 | Structure (SMILES) |
| --- | --- |
| > 70000 nM (inactive) | C[C@H](C(=O)NC1CCCC1)N(C(=O)Cn1nnc(-c2ccc3c(c2)OCO3)n1)C1CCCCC1 |
| 0.598 nM | CCCCCCC1CCC/C1=N\NC(N)=S (stereo not drawn) |
| 860 nM | COCC(=O)N1CCc2cc(-c3csc(NC(=O)c4cc(OC)cc(OC)c4)n3)ccc21 |
